≈ marks a conversion by molar mass, not a printed value. Where two headings read alike, the source gives them in different places.

In data set [1] the target is EntE (dihydroxybenzoate-AMP ligase) (Escherichia coli, UniProt P10378). The conditions noted are these: for Km / kcat: pH 7.8.
The subject of another data set is O=C(O)c1cccc(O)c1O. Put plainly: purified protein, by the assay type. The conditions noted are these: other: 25°C, pH 7.8, the other substrates fixed and saturating.
The subject of a further data set is O=C(O)c1cccc(O)c1. Put plainly: purified protein, by the assay type. To be noted: other: 25°C, pH 7.8, the other substrates fixed and saturating.
The test system of a further data set is Nc1ccc(C(=O)O)c(O)c1. Put plainly: purified protein, by the assay type. The conditions noted are these: other: 25°C, pH 7.8, the other substrates fixed and saturating.
In data set [2] the target is T1, EntE (Escherichia coli, UniProt P10378). Put plainly: ITC of DHB binding to free EntE. The method, boiled down: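 DHB binding was run by ITC at 25°C in 50 mM HEPES pH 7.8, 10 mM MgCl2. EntE was dialysed against this buffer and ligand was prepared in the dialysate. EntE concentration came from ε280 = 58 790 M⁻¹ cm⁻¹ and DHB by weight. 50 μM EntE in the cell; 1 mM DHB injected 5 μL every 230 s.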

The subject of a further data set is M. tuberculosis. The conditions noted are these: cited from earlier work.
The target of data set [3] is T1, EntE. To be noted: competitive ligand in displacement ITC; cited from earlier work.
The target of data set [4] is T1, EntE. Put plainly: ITC of Sal-AMS and DHB-AMS with EntE. It counts as binding.
Data set [5] has as its target T1, EntE. It counts as biochemical. The method, boiled down:
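Stopped-flow coupled assay (myokinase/pyruvate kinase/LDH, NADH at 340 nm) in 100 mM HEPES pH 7.8, 10 mM MgCl2, 25°C. […] Bisubstrate adenylate analogues were varied. Equal volumes were mixed with 16 nM EntE and followed for 4 min. The first 20 s were discarded. Five traces were averaged per concentration and fitted to a slow-onset equation; kobs was plotted against inhibitor concentration.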

Data set [6] deals with T1, EntE. Put plainly: Dead-end inhibition of EntE by AMPCPP, coupled assay. It counts as biochemical. To be noted: holo-EntB-ArCP 4 μM.
Where [7] appears, read: 25°C, the other substrates fixed and saturating.

Sequence of EntE (dihydroxybenzoate-AMP ligase) (P10378 whole entry): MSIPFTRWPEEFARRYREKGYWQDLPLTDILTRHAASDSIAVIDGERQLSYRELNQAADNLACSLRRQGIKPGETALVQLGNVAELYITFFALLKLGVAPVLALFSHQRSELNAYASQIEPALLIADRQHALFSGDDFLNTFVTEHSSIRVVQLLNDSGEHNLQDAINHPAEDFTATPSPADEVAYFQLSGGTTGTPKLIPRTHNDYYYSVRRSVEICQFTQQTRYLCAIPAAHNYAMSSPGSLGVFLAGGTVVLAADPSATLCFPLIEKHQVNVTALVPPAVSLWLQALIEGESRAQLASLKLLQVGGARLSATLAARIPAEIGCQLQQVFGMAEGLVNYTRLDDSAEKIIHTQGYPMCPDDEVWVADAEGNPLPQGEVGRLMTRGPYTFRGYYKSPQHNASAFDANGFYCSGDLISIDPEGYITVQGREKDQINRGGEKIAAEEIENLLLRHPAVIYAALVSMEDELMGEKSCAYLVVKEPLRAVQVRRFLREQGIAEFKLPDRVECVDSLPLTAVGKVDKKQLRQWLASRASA
T1 sequence (P10378 whole entry): as above

In the case of `Nc1ccc(C(=O)O)cc1` [4-aminobenzoic acid], the “substrate activity for the EntE reaction” value in [1] (tested as substrate in the coupled assay) is “no activity was observed”.
As a reminder, the Km is the concentration of substrate that gives half-maximal velocity. One may read the kcat/Km as the second-order rate constant that governs catalysis at low substrate concentration. Broadly, the kcat is the maximal rate divided by the concentration of active sites. As for “EntE (dihydroxybenzoate-AMP ligase) (Escherichia coli K-12)”, in the data set on O=C(O)c1cccc(O)c1O, the Km came to 2.5 ± 0.3 µM and the catalytic efficiency (kcat/Km) was found to be 880000 M⁻¹ s⁻¹. Also, in the data set on O=C(O)c1cccc(O)c1, the Km came to 70 ± 8 µM, the kcat was found to be 0.3 ± 0.01 s⁻¹ and the kcat/Km came to 4600 M⁻¹ s⁻¹. Also, the Km in the data set on Nc1ccc(C(=O)O)c(O)c1 is 3100 ± 300 µM.
In general, Kd refers to the concentration at which binding is half-saturated. The compound `O=C(O)c1cccc(O)c1O` [DHB, 2,3-dihydroxybenzoic acid] gave a Kd on EntE [2] of 8700 nM. Moreover, the n at EntE [2] (one-set of sites model) was found to be 0.824 ± 0.00512. At EntE [2] (one-set of sites model, 25°C), this compound came in with a KA of 115000 ± 2800 M⁻¹, a ΔH of -69.036 ± 0.586 kJ/mol and a ΔS of −32.2 cal mol^−1 K ^−1.
In general, MIC99 refers to the lowest concentration that inhibits either 99% of growth or 99% of the strains tested, depending on the study. `NNC(=O)c1ccncc1` [isoniazid]: the MIC99 in the data set on M. tuberculosis was 0.18 µM (≈ 0.0247 µg/mL).
Consider `O=C(O)c1ccccc1O` [salicylic acid], for which, in data set [1] (setting [7]), the Km was determined as 70 ± 4 µM. The catalytic constant (kcat) in data set [1] is 0.8 ± 0.1 s⁻¹. For the same compound, the “KA^B” value on EntE [3] is 4740 M⁻¹.
What is called Ki is a measure of affinity in units of concentration, obtained from inhibition or displacement. A lower Ki goes with tighter binding. For `Nc1ncnc2c1ncn2[C@@H]1O[C@H](COS(=O)(=O)NC(=O)c2cccc(O)c2O)[C@@H](O)[C@H]1O` [DHB-AMS, 5′-O-[N-(2,3-dihydroxybenzoyl)sulfamoyl]adenosine], at EntE [4] (293 K, calculated from eq 11), the TΔS was -1.7 kJ/mol and the “−ΔG” value is 62.8 kJ/mol. Moreover, the “fold lower KD than Sal-AMS” value on EntE [4] (ITC) amounted to 10 fold. Binding on EntE [4] (KA, displacement ITC with 200 mM salicylic acid, 293 K, pH 8.0) was put at a Kd of 0.00627 nM. On EntE [4] (KD, displacement ITC with salicylic acid, KD = 1/KA, 20°C), this compound gave a Kd of 0.0075 nM. Further, the “n (number of binding sites per monomer)” value at EntE [4] (displacement ITC) is given as 1.12 ± 0.03. In addition, the “−ΔH” value on EntE [4] (stoichiometric titration at high c, 293 K) worked out at 64.4 kJ/mol. The same compound showed a Ki on EntE [5] of 3.8 nM. At EntE [5] (time-courses of product formation), the type of inhibition entry is “slow-onset tight-binding inhibitors”.
Take `Nc1ncnc2c1ncn2C1OC(COP(=O)(O)CP(=O)(O)OP(=O)(O)O)C(O)C1O` (stereo not drawn) [AMPCPP, α, β-methyleneadenosine 5′-triphosphate]: the “inhibition pattern versus ATP” value against EntE [6] (varied ATP, saturating DHB (80 μM)) was “competitive inhibition”. The “inhibition pattern versus DHB” value against EntE [6] (varied DHB, saturating ATP (5 mM)) was “uncompetitive inhibition”.
For `CC(C)(CO)[C@@H](O)C(=O)NCCC(=O)NCCS` [D-pantetheine], in data set [1] (setting [7]), the Km is 34200 ± 2000 µM and the kcat came out at 0.9 ± 0.1 s⁻¹.

The values above are taken from article PMC2860672 (Biochemistry, 2010).
